Activity calls are given as the source filed them. The calls are words filed in the database; no cut-off is given here.
Experiments:
[1] = tested on: MCF7; test: Cytotoxicity against human MCF7 cells by SRB assay; format: functional, cell-based
How it was run: (§1)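 Sulforhodamine B (SRB) cytotoxicity assay, following an earlier published protocol, run in vitro against a four-line human tumor panel: HepG2 (hepatocellular liver carcinoma), MCF7 (breast adenocarcinoma), NCI-H460 (non-small-cell lung cancer) and SF268 (glioma). IC50 values reported in μM.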

[2] = tested on: Staphylococcus aureus; test: Antimicrobial activity against Staphylococcus aureus ATCC 29213 by the broth microdilution method; format: functional
[3] = tested on: HepG2; test: Cytotoxicity against human HepG2 cells by SRB assay; format: functional, cell-based; how it was run: as §1
[4] = tested on: Candida albicans; test: Antimicrobial activity against Candida albicans ATCC10231 by the broth microdilution method; format: functional
[5] = tested on: Bacillus thuringiensis; test: Antimicrobial activity against Bacillus thuringiensis SCSIO BT01 by the broth microdilution method; format: functional
[6] = tested on: NCI-H460; test: Cytotoxicity against human NCI-H460 cells by SRB assay; format: functional, cell-based; how it was run: as §1
[7] = tested on: Bacillus subtilis; test: Antimicrobial activity against Bacillus subtilis SCSIO BS01 by the broth microdilution method; format: functional
[8] = tested on: Escherichia coli; test: Antimicrobial activity against Escherichia coli ATCC 25922 by the broth microdilution method; format: functional

Row | MIC [2] | MIC [4] | MIC [5] | MIC [7] | MIC [8] | SMILES | IC50 [1] | inhibition [3] | inhibition [6]
1 | > 128 µg/mL | > 128 µg/mL | > 128 µg/mL | > 128 µg/mL | > 128 µg/mL | CN1C[C@](C)(c2cn(C)cc2-c2c[nH]c3ccc(Cl)cc23)c2cc(Cl)ccc21 | > 10 µM | inactive | inactive
2 | > 128 µg/mL | > 128 µg/mL | > 128 µg/mL | > 128 µg/mL | > 128 µg/mL | CN1c2ccc(Cl)cc2[C@@]2(C)c3c[nH]cc3-c3c([nH]c4ccc(Cl)cc34)[C@@H]12 | > 10 µM | inactive | inactive
3 | > 128 µg/mL | > 128 µg/mL | > 128 µg/mL | > 128 µg/mL | > 128 µg/mL | CN1c2ccc(Cl)cc2[C@@]2(C)c3cn(C)cc3-c3c([nH]c4ccc(Cl)cc34)[C@@H]12 | > 10 µM | inactive | inactive

The next lines start with the compound.

Row | SMILES | MIC [2] | MIC [4] | MIC [5] | MIC [7] | MIC [8] | IC50 [1] | inhibition [3] | inhibition [6]
4 | COC(=O)c1c(-c2c[nH]c3ccc(Cl)cc23)c(-c2c[nH]c3ccc(Cl)cc23)c(C(=O)OC)n1C | > 128 µg/mL | > 128 µg/mL | > 128 µg/mL | > 128 µg/mL | > 128 µg/mL | > 10 µM | inactive | inactive
5 | COC(=O)c1c(-c2c[nH]c3ccc(Cl)cc23)c(-c2c[nH]c3ccc(Cl)cc23)cn1C | > 128 µg/mL | > 128 µg/mL | > 128 µg/mL | > 128 µg/mL | > 128 µg/mL | > 10 µM | inactive | inactive
6 | Cc1[nH]cc2c1-c1c([nH]c3ccc(Cl)cc13)[C@H]1N(C)c3ccc(Cl)cc3[C@@]21C | > 128 µg/mL | > 128 µg/mL | > 128 µg/mL | > 128 µg/mL | > 128 µg/mL | > 10 µM | inactive | inactive
7 | Cc1c2c(cn1C)[C@]1(C)c3cc(Cl)ccc3N(C)[C@@H]1c1[nH]c3ccc(Cl)cc3c1-2 | > 128 µg/mL | > 128 µg/mL | > 128 µg/mL | > 128 µg/mL | > 128 µg/mL | 10 µM | inactive | inactive
